From ChEMBL document CHEMBL1138617, “Synthesis of potent antitumor and antiviral benzofuran derivatives” (Bioorg Med Chem Lett, 2009)
pEC50, pIC50: −log10 of the molar value. Structures can show the parent of a compound that is named as a salt.

Tests used:
[1] = tested on: Human immunodeficiency virus; experiment: Antiviral activity against HIV infected in human CEM-SS cells assessed as inhibition of virus induced cell killing by XTT assay; type: functional, organism-based; settings: Human immunodeficiency virus 1, CEM-SS
How it was run: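 Microtiter anti-HIV assay in CEM-SS cells or fresh human PBMCs, measuring inhibition of HIV-induced cell killing or HIV replication. Read-out is XTT tetrazolium reduction to formazan by viable cells.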

U-937 = experiment: Cytotoxicity against human U937 cells by MTT assay; type: functional, cell-based
How it was run: (§1)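 Growth inhibition by MTT assay (Mosmann method) on human cancer cell lines and on normal human fetal lung fibroblast WI 38 cells.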

K562 = experiment: Cytotoxicity against human K562 cells by MTT assay; type: functional, cell-based; how it was run: as §1
[2] = target: Human immunodeficiency virus type 1 reverse transcriptase (Human immunodeficiency virus 1, UniProt Q72547); experiment: Inhibition of recombinant HIV1 reverse transcriptase in cell free Quan-T-RT by scintillation proximity assay
[3] = Cytotoxicity against human hepatocytes by MTT assay; type: cell-based, Hepatocyte
[4] = Cytotoxicity against human WI38 cells by MTT assay; type: cell-based; settings: WI-38; how it was run: as §1
[5] = Cytotoxicity against human RKOp27 cells by MTT assay; type: functional, cell-based
[6] = Therapeutic index, ratio of toxic dose of drug for 50% of the population TD50 to minimum effective dose ED50 of the population; settings: read-out: Ratio TD50/ED50
[7] = (§2) Inhibition of HCV NS3/4A protease activity after 48 hrs by RT-PCR; set-up: species or system Hepacivirus hominis
Hepacivirus hominis = experiment: as §2
NCI-H460 = experiment: Cytotoxicity against human NCI-H460 cells by MTT assay; type: functional, cell-based
G-361 = experiment: Cytotoxicity against human G361 cells by MTT assay; type: functional, cell-based; how it was run: as §1
HCV NS3-4A protease = experiment: Therapeutic index, ratio of CC50 for human hepatocytes to IC50 for HCV NS3-4A protease; type: cell-based, Hepatocyte; settings: read-out: Ratio CC50/IC50
GOTO = experiment: Cytotoxicity against human GOTO cells by MTT assay; type: functional, cell-based; how it was run: as §1
SK-MEL-28 = experiment: Cytotoxicity against human SK-MEL-28 cells by MTT assay; type: functional, cell-based; how it was run: as §1
HL-60 = experiment: Cytotoxicity against human HL60 cells by MTT assay; type: functional, cell-based; how it was run: as §1
SK-OV-3 = experiment: Cytotoxicity against human SKOV3 cells by MTT assay; type: functional, cell-based
SF-268 = experiment: Cytotoxicity against human SF268 cells by MTT assay; type: functional, cell-based
NB1 = experiment: Cytotoxicity against human NB-1 cells by MTT assay; type: functional, cell-based; how it was run: as §1

| SMILES | pIC50 [2] | pIC50 [7] | IC90 (Hepacivirus hominis) | pEC50 [1] | pIC50 (U-937) | pIC50 (K562) | CC50 [3] | pIC50 [4] | pIC50 [5] | selectivity ratio [6] | pIC50 (NCI-H460) | pIC50 (G-361) | selectivity ratio (HCV NS3-4A protease) | pIC50 (GOTO) | pIC50 (SK-MEL-28) | pIC50 (HL-60) | pIC50 (SK-OV-3) | pIC50 (SF-268) | pIC50 (NB1) |
| --- | --- | --- | --- | --- | --- | --- | --- | --- | --- | --- | --- | --- | --- | --- | --- | --- | --- | --- | --- |
| CCNc1cccnc1N1CCN(C(=O)c2cc3cc(OC)ccc3[nH]2)CC1 [ATEVIRDINE MESYLATE] |  |  |  | 9.00 |  |  |  |  |  |  |  |  |  |  |  |  |  |  |  |
| COc1c(C(=O)C2=CN3C(=CN=C2)Nc2ccccc23)c(O)cc2occc12 | 4.32 | < 4.00 |  | 10.22 | 10.52 | 10.53 |  | 10.55 | 10.59 | 23500 | 10.59 | 10.50 |  | 10.54 | 10.52 | 10.52 |  |  |  |
| NCc1nc2ccccc2[nH]1 | 5.29 | 6.06 | 2120 nM | 11.00 | 10.53 | 10.50 | 451000 nM | 10.57 | 10.59 | 1760 | 10.49 | 10.52 | 515 | 10.58 | 10.52 | 10.54 |  |  |  |
| COc1c2occc2c(OC)c2c(=O)c(C=O)coc12 | 4.76 | 6.38 | 796 nM | 10.70 | 10.54 | 10.59 | 234000 nM | 10.49 | 10.59 | 32600 | 10.55 | 10.58 | 556 | 10.56 | 10.58 | 10.50 |  |  |  |
| Nc1ccn([C@@H]2O[C@H](CO)[C@@H](O)[C@@H]2O)c(=O)n1 [CYTARABINE] |  |  |  |  |  |  |  |  |  |  |  |  |  |  |  |  |  | 8.11 |  |
| COc1cccc2c1C(=O)c1c(O)c3c(c(O)c1C2=O)C[C@@](O)(C(=O)CO)C[C@@H]3O[C@H]1C[C@H](N)[C@H](O)[C@H](C)O1 [DOXORUBICIN] |  |  |  |  | 8.35 | 8.18 |  |  |  |  |  |  |  | 8.33 |  |  | 8.38 |  | 8.29 |
| CCCCCOC(=O)Nc1nc(=O)n([C@@H]2O[C@H](C)[C@@H](O)[C@H]2O)cc1F [CAPECITABINE] |  |  |  |  |  |  |  |  | 8.36 |  |  |  |  |  |  |  |  |  |  |
| Nc1ccn([C@@H]2O[C@H](CO)[C@@H](O)C2(F)F)c(=O)n1 [GEMCITABINE HYDROCHLORIDE] |  |  |  |  |  |  |  |  |  |  | 8.67 |  |  |  |  |  |  |  |  |
| COc1c(C(=O)C2=CN3C(=CN=C2)Nc2ccccc23)c(O)c(OC)c2occc12 | 5.03 | 6.35 | 955 nM | 9.46 | 10.48 | 10.47 | 256000 nM | 10.48 | 10.56 | 21700 | 10.59 | 10.50 | 577 | 10.48 | 10.49 | 10.49 |  |  |  |

Second part, led by results:

| pIC50 [2] | pIC50 [7] | IC90 (Hepacivirus hominis) | SMILES | pEC50 [1] | pIC50 (U-937) | pIC50 (K562) | CC50 [3] | pIC50 [4] | pIC50 [5] | selectivity ratio [6] | pIC50 (NCI-H460) | pIC50 (G-361) | selectivity ratio (HCV NS3-4A protease) | pIC50 (GOTO) | pIC50 (SK-MEL-28) | pIC50 (HL-60) | pIC50 (SK-OV-3) | pIC50 (SF-268) | pIC50 (NB1) |
| --- | --- | --- | --- | --- | --- | --- | --- | --- | --- | --- | --- | --- | --- | --- | --- | --- | --- | --- | --- |
| 4.59 | 6.25 | 1320 nM | COc1c(C(=O)c2cnc3nc4ccccc4n3c2)c(O)c(OC)c2occc12 | 10.70 | 10.57 | 10.57 | 234000 nM | 10.33 | 10.56 | 1.14e+06 | 10.56 | 10.58 | 415 | 10.56 | 10.60 | 10.59 |  |  |  |
| 4.79 | < 4.00 |  | COc1c(C(=O)C2=CN3C=CC=CC3N=C2)c(O)c(OC)c2occc12 (configuration not stated) | 10.52 | 10.53 | 10.35 |  | 10.59 | 10.56 | 23500 | 10.56 | 10.32 |  | 10.48 | 10.52 | 10.56 |  |  |  |
| 4.82 | 6.47 | 1120 nM | COc1c(C(=O)C2=CN3C=CSC3N=C2)c(O)c(OC)c2occc12 (configuration not stated) | 10.40 | 10.55 | 10.35 | 127000 nM | 10.55 | 10.55 | 22600 | 10.59 | 10.42 | 371 | 10.55 | 10.55 | 10.59 | 8.48 |  |  |
| 5.32 | 6.01 | 2310 nM | COc1c(C(=O)/C=C/Nc2ccncc2)c(O)c(OC)c2occc12 | 11.00 | 10.58 | 10.58 | 435000 nM | 10.60 | 10.59 | 1260 | 10.55 | 10.58 | 441 | 10.60 | 10.55 | 10.58 |  |  |  |
| 9.52 | < 4.00 |  | COc1c(C(=O)C2=CN3OC(C)=NC3N=C2)c(O)c(OC)c2occc12 (configuration not stated) | 10.40 | 10.48 | 10.55 |  | 10.55 | 10.59 | 7690 | 10.59 | 10.54 |  | 10.55 | 10.47 | 10.55 |  |  |  |
| 4.84 | < 4.00 |  | COc1c(C(=O)C2=CN3C=CNC=C3N=C2)c(O)c(OC)c2occc12 | 10.05 | 10.55 | 10.49 |  | 10.43 | 10.55 | 20000 | 10.59 | 10.53 |  | 10.59 | 10.59 | 10.58 |  |  |  |
|  | 6.70 | 450 nM | CCC[C@H](NC(=O)[C@@H]1[C@H]2CCC[C@H]2CN1C(=O)[C@@H](NC(=O)[C@@H](NC(=O)c1cnccn1)C1CCCCC1)C(C)(C)C)C(=O)C(=O)NC1CC1 |  |  |  | 90000 nM |  |  |  |  |  | 1200 |  |  |  |  |  |  |
